Test [1] has as its system Platelet. The test can be described thus: Inhibition of ADP-induced platelet aggregation in human platelet rich plasma. It counts as functional. In a few lines: (§1)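 Citrated human venous blood spun 800 rpm 15 min at 21 °C for PRP, platelets adjusted to 230000 µL-1 with PPP. PRP preincubated with compound (final 10 µM–1 mM, 0.5% DMSO) 5 min at 37 °C with stirring, then 10 µM final ADP or epinephrine. Turbidimetric (Born) transmittance at 640 nm over 5 min. IC50 from sigmoid fit, ≥3 determinations in duplicate, mean ± SEM.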

The test system of test [2] is Platelet. The test can be described thus: Inhibition of epinephrine-induced platelet aggregation in human platelet rich plasma. It counts as functional. The essentials: as §1
Test [3] addresses T1, Coagulation factor X (Homo sapiens, UniProt P00742). Kind of test: Inhibition of human factor 10a at 250 uM by amydolitic assay. The essentials: (§2)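 Human factor Xa (2 nM) in 10 mM Tris pH 8, 0.15 M NaCl, 0.1% PEG 6000, preincubated 30 min at 25 °C with compound (final 10 nM–0.25 mM, ≤2% DMSO). Started with 0.04 mM S-2765; p-nitroanilide release at 405 nm for 5 min, 25 °C. Initial velocities give IC50 (≥3 determinations), Ki by Cheng-Prusoff.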

In test [4] the target is Prothrombin (Bos taurus) (UniProt P00735). Kind of test: Inhibition of bovine factor 2a at 250 uM by amydolitic assay. The essentials: (§3)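 Bovine thrombin (0.41 U/mL) in 10 mM Tris pH 8 with 0.15 M NaCl and 0.1% PEG 6000, compound (final 10 nM–0.25 mM, ≤2% DMSO) for 30 min at 25 °C, then 0.050 mM S-2238.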
For test [5], the target named is Prothrombin (Bos taurus, UniProt P00735). The test can be described thus: Inhibition of bovine factor 2a by amydolitic assay. The essentials: as §3
Test [6] has as its target T1, Coagulation factor X. The test can be described thus: Inhibition of human factor 10a by amydolitic assay. In a few lines:
as §2

The species entered for test [7] is Bos taurus. Kind of test: Inhibition of bovine alpha-chymotrypsin at 250 uM by amydolitic assay. The essentials:
(§4)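 Bovine α-chymotrypsin (0.4 µg/mL) in 50 mM Tris pH 7.5 with 50 mM CaCl2, incubated with compound (final 10 nM–0.25 mM) or DMSO 10 min at 25 °C. Substrate 0.185 mM N-succinyl-Ala-Ala-Pro-Phe-p-nitroanilide added; 405 nm read 5 min at 25 °C. Initial-rate IC50 (≥3 determinations) converted to Ki by Cheng-Prusoff.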

Test [8] concerns Plasma. The test can be described thus: Anticoagulant activity in human plasma assessed as effect on double the activated partial thromboplastin time upto 1 mM. It counts as functional, cell-free. The essentials: (§5)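 Pooled lyophilized human plasma with aPTT reagent and 0.025 mol/L CaCl2; inhibitor or solvent at increasing concentrations incubated with plasma 3 min at 37 °C. Clotting time read on a coagulometer against control plasma, triplicate measurements; concentration giving 2-fold aPTT prolongation calculated from concentration-response curves.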

Test [9] in a line: Inhibition of bovine alpha-chymotrypsin by amydolitic assay. Details: species or system Bos taurus. In a few lines: as §4
Test [10] concerns Plasma. The test can be described thus: Anticoagulant activity in human plasma assessed as concentration required to double the activated partial thromboplastin time. Type of test: functional. In a few lines:
as §5

The structures appear in SMILES notation. Active and inactive are the calls of the source. The rule behind the calls is not given here. A value given as a limit tells only on which side of the number the result lay.

T1 sequence (P00742 41-179 limits assumed): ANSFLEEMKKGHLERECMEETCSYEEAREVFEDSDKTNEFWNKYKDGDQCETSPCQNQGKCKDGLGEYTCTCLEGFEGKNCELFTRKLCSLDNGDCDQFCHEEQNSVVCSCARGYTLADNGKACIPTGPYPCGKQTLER
T1 sequence (P00742 235-488 limits assumed): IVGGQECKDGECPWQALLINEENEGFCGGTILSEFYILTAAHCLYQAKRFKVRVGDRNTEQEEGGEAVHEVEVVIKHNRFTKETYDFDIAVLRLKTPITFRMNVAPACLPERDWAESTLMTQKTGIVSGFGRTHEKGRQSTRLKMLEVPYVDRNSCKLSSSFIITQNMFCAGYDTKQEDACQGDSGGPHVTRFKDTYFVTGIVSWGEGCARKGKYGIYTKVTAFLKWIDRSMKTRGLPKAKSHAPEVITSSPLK

Regarding `CCCCCCOc1ccc(NC(=O)C2CCCNC2)cc1` (centres undefined), the IC50 is 85 µM in [1] and 43 µM in [2]. Moreover, the inhibition in test [3] and in [4] was under 30% in each case.
Turning to `N=C(N)N1CCCC(C(=O)Nc2cccc(OCc3ccc(F)cc3)c2)C1` (centres undefined), the results for the inhibition constant (Ki) in test [5] and in test [6] were 160 µM and 57000 nM, respectively. This compound showed a 50% inhibitory concentration (IC50) in test [1] of 274 µM.
For the compound `O=C(Nc1ccc(OCc2ccc(F)cc2)cc1)C1CCCNC1` (centres undefined), the values for the IC50 in test [1] and in test [2] were 116 µM and 90 µM, respectively. In addition, the inhibition in [3] and in [4] was under 30% in each case.
Take `N=C(N)N1CCC(C(=O)Nc2cccc(OCc3ccc(F)cc3)c2)CC1`: the Ki came to 20.8 µM in [5] and 33800 nM in test [6]. In addition, in test [1], the IC50 was 768 µM.
In [6], `O=C(Nc1cccc(OCc2ccc(-c3c(F)cccc3F)cc2)c1)C1CCNCC1` came in with an inhibitory constant (Ki) of 1450 nM. Also, the inhibition in [4] and in test [7] was under 30% throughout.
For `O=C(Nc1cccc(OCc2ccc(-c3ccccc3)cc2)c1)C1CCNCC1`, the results for the IC50 in test [1] and in [2] were 111 µM and 54 µM, respectively. The same compound returned a Ki in [6] of 1000 nM. In addition, the inhibition in test [4] is under 30%.
As for `O=C(Nc1cccc(OCc2ccc(-c3cc(F)c(F)c(F)c3)cc2)c1)C1CCNCC1`, the IC50 in [1] worked out at 76.7 µM. In test [6], this compound displayed a Ki of 666 nM. Moreover, the inhibition in [4] and in [7] was under 30% each time.
Consider `O=C(Nc1ccc(OCc2ccc(F)cc2)cc1)C1CCNCC1`, for which the half-inhibitory concentration (IC50) in test [1] was 121 µM; in [2] it was 93 µM. The inhibition in test [3] and in test [4] was under 30% each time.
Compound `O=C(Nc1ccc(OCc2ccc(-c3ccccc3)cc2)cc1)C1CCNCC1` came in with a 50% inhibitory concentration (IC50) in test [1] of 135 µM. Further, in test [6], the affinity, expressed as Ki, was 126000 nM. The compound further returned an inhibition in test [4] of under 30%.
In test [1], `O=C(Nc1cccc(OCc2ccccc2)c1)C1CCCNC1` (centres undefined) registered an IC50 of 128 µM. The inhibition in test [3] and in test [4] was under 30% each time.
With `O=C(Nc1cccc(OCc2ccc(-c3c(F)cc(F)cc3F)cc2)c1)C1CCNCC1`, the Ki is 26.7 µM in [5] and 9470 nM in test [6]. In test [7], this compound registered an inhibition of under 30%.
As for `O=C(Nc1cccc(OCc2ccccc2)c1)C1CCNCC1`, the IC50 in test [1] turned out to be 229 µM. Further, the inhibition in test [3] and in [4] was under 30% each time. In addition, the outcome in [8] was inactive.
On to `N=C(N)N1CCC(C(=O)Nc2cccc(OCc3ccc(-c4ccccc4)cc3)c2)CC1`, for which the figures for the Ki in test [5] and in [6] were 40.4 µM and 5200 nM, respectively. In addition, the IC50 came to 400 µM in test [1] and 244 µM in test [2].
On to `CCCCCCOc1cccc(NC(=O)C2CCCNC2)c1` (centres undefined), for which the IC50 in test [1] came out at 113 µM. In addition, the inhibition in test [3] and in test [4] was under 30% throughout.
Consider `O=C(Nc1cccc(OCc2ccc(-c3cccc(F)c3F)cc2)c1)C1CCNCC1`, for which the Ki in test [6] was 548 nM; in [9], 60 µM. In test [4], this compound yielded an inhibition of under 30%.
In the case of `O=C(Nc1cccc(OCc2ccc(-c3ccc(F)cc3)cc2)c1)C1CCNCC1`, the IC50 in test [1] was determined as 35 µM; in test [2] it was 19 µM. Besides, the Ki in [6] amounted to 3870 nM. The inhibition in [4] and in test [7] was under 30% each time.
`COc1ccc(NC(=O)C2CCCNC2)cc1` (centres undefined) showed an IC50 in [1] of 983 µM.
In the case of `O=C(Nc1cccc(OCc2ccc(-c3ccc(C(F)(F)F)cc3)cc2)c1)C1CCNCC1`, the 2PT in [10] was 140 µM. The compound further displayed an IC50 in test [1] of 65.7 µM. Further, affinity in test [6] was put at a Ki of 57 nM. In addition, the inhibition in test [4] and in test [7] was under 30% throughout.
Compound `O=C(Nc1cccc(OCc2ccc(-c3cc(F)ccc3F)cc2)c1)C1CCNCC1` had a Ki in [6] of 1270 nM. Moreover, the inhibition in test [4] and in test [7] was under 30% in each case.
On to `O=C(Nc1cccc(OCc2ccc(F)cc2)c1)C1CCNCC1`, for which the IC50 was 68 µM in test [1] and 36 µM in test [2]. Also, the inhibition in test [3] and in test [4] was under 30% each time.
Consider `O=C(Nc1cccc(OCc2ccc(-c3ccccc3)cc2)c1)C1CCCNC1` (centres undefined), for which the results for the IC50 in test [1] and in test [2] were 153 µM and 87 µM, respectively. In test [6], the affinity corresponds to a Ki of 2500 nM. Moreover, the inhibition in test [4] was under 30%.
Take `O=C(Nc1cccc(OCc2ccc(F)cc2)c1)C1CCCNC1` (centres undefined): the IC50 worked out at 103 µM in test [1] and 70 µM in [2]. This compound also registered a Ki in test [6] of 260000 nM. In test [4], this compound registered an inhibition of under 30%.
Consider `O=C(Nc1cccc(OCc2ccc(-c3cc(F)cc(F)c3)cc2)c1)C1CCNCC1`, for which, in test [10], the 2PT came out at 190 µM. Besides, the IC50 in [1] was 27.8 µM; in test [2] it was 17 µM. The Ki in [6] was found to be 130 nM; in test [9], 60.3 µM. For the same compound, the inhibition in [4] was under 30%.
In the case of `O=C(Nc1ccc(OCc2ccc(-c3ccccc3)cc2)cc1)C1CCCNC1` (centres undefined), the IC50 in test [1] came out at 125 µM. Also, the inhibition in test [3] and in test [4] was under 30% in each case.
As to `O=C(Nc1cccc(OCc2ccc(-c3cccc(F)c3)cc2)c1)C1CCNCC1`, the 2PT in test [10] was 205 µM. Besides, the 50% inhibitory concentration (IC50) in test [1] is 34.7 µM; in test [2] it was 14.4 µM. The Ki was 177 nM in test [6] and 31 µM in [9]. The inhibition in test [4] is under 30%.
Compound `O=C(Nc1cccc(OCc2ccc(-c3ccccc3F)cc2)c1)C1CCNCC1` registered an IC50 in [1] of 62.7 µM. The same compound displayed a Ki in test [6] of 767 nM. Also, the inhibition in test [4] and in test [7] was under 30% each time.
Take `O=C(Nc1cccc(OCc2ccc(-c3ccc(F)cc3F)cc2)c1)C1CCNCC1`: the Ki in [5] worked out at 54 µM; in test [6], 512 nM. For the same compound, the IC50 in test [1] worked out at 98.8 µM. Also, the inhibition in [7] is under 30%.
Consider `N=C(N)N1CCCC(C(=O)Nc2cccc(OCc3ccc(-c4ccccc4)cc3)c2)C1` (centres undefined), for which the values for the Ki in test [5] and in test [6] were 31.3 µM and 2000 nM, respectively. The compound also showed an IC50 in test [1] of over 1000 µM.

For the origin of these results see ChEMBL document CHEMBL1140910, “Fluorinated benzyloxyphenyl piperidine-4-carboxamides with dual function against thrombosis: inhibitors of factor Xa and platelet aggregation” (J Med Chem, 2009).
